In ChEMBL document CHEMBL1795244, “Preliminary evaluation of a 3H imidazoquinoline library as dual TLR7/TLR8 antagonists” (Bioorg Med Chem, 2011):
Calls of active or inactive are those of the source. No cut-off for these calls is given here.

Legend:
[1] = target: T1, Toll-like receptor 7 (Homo sapiens, UniProt Q9NYK1); experiment: Antagonist activity at TLR7 expressed in HEK293 cells co-transfected with NF-kappaB/sAP gene assessed as inhibition of 1 ug/ml of gardiquimod-induced NF-kappaB activation by reporter gene assay; format: functional, cell-based
T1 sequence (Q9NYK1 whole entry): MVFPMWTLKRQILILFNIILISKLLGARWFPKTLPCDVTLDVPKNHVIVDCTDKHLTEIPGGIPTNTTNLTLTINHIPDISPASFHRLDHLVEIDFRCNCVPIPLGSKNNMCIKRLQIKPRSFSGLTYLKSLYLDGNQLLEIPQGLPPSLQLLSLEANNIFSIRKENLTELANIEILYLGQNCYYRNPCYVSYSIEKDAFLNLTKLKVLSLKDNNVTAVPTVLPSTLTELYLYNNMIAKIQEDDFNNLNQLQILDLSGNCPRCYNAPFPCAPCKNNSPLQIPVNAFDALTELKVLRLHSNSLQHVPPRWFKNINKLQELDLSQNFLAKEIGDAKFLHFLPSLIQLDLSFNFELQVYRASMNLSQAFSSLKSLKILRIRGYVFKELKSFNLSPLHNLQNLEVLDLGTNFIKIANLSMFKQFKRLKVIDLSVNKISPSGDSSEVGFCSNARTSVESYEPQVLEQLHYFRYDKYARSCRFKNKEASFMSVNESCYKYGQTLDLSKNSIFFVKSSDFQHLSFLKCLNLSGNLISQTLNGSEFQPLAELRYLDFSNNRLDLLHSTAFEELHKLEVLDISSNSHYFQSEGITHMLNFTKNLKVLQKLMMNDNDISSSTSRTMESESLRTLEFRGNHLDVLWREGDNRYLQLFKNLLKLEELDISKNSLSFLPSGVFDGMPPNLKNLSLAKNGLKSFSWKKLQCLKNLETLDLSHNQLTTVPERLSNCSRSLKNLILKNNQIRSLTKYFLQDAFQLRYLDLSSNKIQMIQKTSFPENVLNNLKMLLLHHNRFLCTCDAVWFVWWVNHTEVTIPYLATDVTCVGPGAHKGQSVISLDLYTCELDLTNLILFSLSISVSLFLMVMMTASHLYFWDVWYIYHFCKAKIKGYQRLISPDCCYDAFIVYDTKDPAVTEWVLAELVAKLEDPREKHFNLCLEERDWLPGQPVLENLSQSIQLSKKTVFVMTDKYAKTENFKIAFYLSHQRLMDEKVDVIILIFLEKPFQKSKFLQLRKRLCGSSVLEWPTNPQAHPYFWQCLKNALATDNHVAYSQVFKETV
Summary of the method: (§1)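 HEK-Blue-7 cells (HEK293 stably carrying TLR7 plus NF-κB/AP-1-driven secreted alkaline phosphatase), kept in selection medium with zeocin and normocin. Seeded at ~10⁵ cells/mL and grown to confluency, then stimulated with gardiquimod 1 μg/mL while serially diluted compounds were added at the same time (highest 250 μM). Incubated overnight; supernatant sAP read with chromogen at 620 nm; duplicates or quadruplicates.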

[2] = target: T2, Toll-like receptor 8 (Homo sapiens, UniProt Q9NR97); experiment: Antagonist activity at TLR8 expressed in HEK293 cells co-transfected with NF-kappaB/sAP gene assessed as inhibition of CL075-induced NF-kappaB activation by reporter gene assay; format: functional, cell-based
T2 sequence (Q9NR97 whole entry): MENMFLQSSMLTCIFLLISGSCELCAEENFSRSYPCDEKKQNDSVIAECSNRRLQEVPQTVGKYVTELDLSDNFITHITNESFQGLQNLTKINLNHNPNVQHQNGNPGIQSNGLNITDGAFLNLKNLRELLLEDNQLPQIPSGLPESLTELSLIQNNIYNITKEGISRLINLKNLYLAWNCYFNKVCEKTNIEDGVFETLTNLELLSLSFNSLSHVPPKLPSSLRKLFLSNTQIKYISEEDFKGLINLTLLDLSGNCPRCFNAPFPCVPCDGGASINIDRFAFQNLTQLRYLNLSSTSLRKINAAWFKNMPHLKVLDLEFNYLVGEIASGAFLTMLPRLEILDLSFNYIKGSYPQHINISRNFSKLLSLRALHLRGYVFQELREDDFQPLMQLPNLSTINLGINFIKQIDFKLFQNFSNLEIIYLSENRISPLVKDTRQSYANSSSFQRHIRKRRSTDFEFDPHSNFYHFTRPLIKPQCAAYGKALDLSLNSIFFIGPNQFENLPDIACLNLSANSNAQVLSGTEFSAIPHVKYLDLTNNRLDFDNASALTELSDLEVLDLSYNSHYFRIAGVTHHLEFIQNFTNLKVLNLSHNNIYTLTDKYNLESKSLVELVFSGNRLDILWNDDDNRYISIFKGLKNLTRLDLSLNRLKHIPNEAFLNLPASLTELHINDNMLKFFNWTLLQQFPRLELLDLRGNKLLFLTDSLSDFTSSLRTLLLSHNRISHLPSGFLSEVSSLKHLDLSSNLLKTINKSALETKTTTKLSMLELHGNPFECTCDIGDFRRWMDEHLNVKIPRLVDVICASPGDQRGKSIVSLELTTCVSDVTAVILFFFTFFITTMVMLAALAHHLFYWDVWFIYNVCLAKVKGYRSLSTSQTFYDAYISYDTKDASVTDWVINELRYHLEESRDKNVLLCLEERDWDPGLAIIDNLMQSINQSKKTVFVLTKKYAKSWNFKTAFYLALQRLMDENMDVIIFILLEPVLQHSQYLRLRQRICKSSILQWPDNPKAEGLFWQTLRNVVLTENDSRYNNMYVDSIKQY

[3] = target: T3, Toll-like receptor 7 (Homo sapiens) (UniProt Q9NYK1); experiment: Antagonist activity at TLR7 expressed in HEK293 cells co-transfected with NF-kappaB/sAP gene assessed as inhibition of gardiquimod-induced NF-kappaB activation at 250 uM by reporter gene assay; format: functional, cell-based; summary of the method: as §1
T3 sequence (whole entry): T1 sequence (Q9NYK1 whole entry)

[4] = target: Toll-like receptor 8 (Homo sapiens) (UniProt Q9NR97); experiment: Antagonist activity at TLR8 expressed in HEK293 cells co-transfected with NF-kappaB/sAP gene assessed as inhibition of CL075-induced NF-kappaB activation at 250 uM by reporter gene assay
[5] = target: T1, Toll-like receptor 7; experiment: Antagonist activity at TLR7 expressed in HEK293 cells co-transfected with NF-kappaB/sAP gene assessed as inhibition of 250 ng/ml of gardiquimod-induced NF-kappaB activation by reporter gene assay

| SMILES | IC50 [1] | IC50 [2] | inhibition [3] | inhibition [4] | IC50 [5] |
| --- | --- | --- | --- | --- | --- |
| Cn1c(C2CCCCC2)nc2c3ccccc3ncc21 | 22 µM | 24.3 µM |  |  |  |
| COc1ccc(Cn2c(C3CCCCC3)nc3c4ccccc4ncc32)cc1 | 19.9 µM | 40 µM |  |  |  |
| C#CCn1c(CNCC)nc2c3ccccc3ncc21 | 26.1 µM | 28.1 µM |  |  |  |
| OCCCn1c(-c2ccccc2)nc2c3ccccc3ncc21 |  | 37.2 µM | inactive |  |  |
| CCNCc1nc2c3ccccc3ncc2n1CCCO |  |  | inactive | inactive |  |
| CCCCCCCCCc1nc2c3ccccc3ncc2n1CC(C)(C)O | 14.4 µM |  |  |  |  |
| COc1ccc(Cn2c(-c3ccccc3)nc3c4ccccc4[n+](Cc4ccc(OC)cc4)cc32)cc1 | 2.79 µM | 4.55 µM |  |  | 0.82 µM |
| CCNCc1nc2c3ccccc3nc(NC(=O)c3ccccc3)c2n1CC(C)(C)O |  | 21.2 µM | inactive |  |  |
| CCCCCCCCCc1nc2c3ccccc3ncc2n1C | 10.1 µM |  |  |  |  |
| CCCCCCCCCc1nc2c3ccccc3ncc2n1Cc1ccc(OC)cc1 | 19.4 µM |  |  |  |  |
| CCNCc1nc2c3ccccc3ncc2n1Cc1ccc(OC)cc1 | 28 µM | 59.6 µM |  |  |  |
| CC(C)(O)Cn1c(-c2ccccc2)nc2c3ccccc3ncc21 |  | 38.4 µM | inactive |  |  |
| COc1ccc(Cn2c(-c3ccccc3)nc3c4ccccc4ncc32)cc1 |  |  | inactive | inactive |  |
| CC(C)(O)Cn1c(C2CCCCC2)nc2c3ccccc3ncc21 |  | 38.7 µM | inactive |  |  |
| C#CCn1c(C2CCCCC2)nc2c3ccccc3ncc21 | 21.9 µM | 21.1 µM |  |  |  |
| Cn1c(-c2ccccc2)nc2c3ccccc3ncc21 | 21.6 µM | 25.8 µM |  |  |  |
| CCNCc1nc2c3ccccc3ncc2n1C | 30.4 µM |  |  |  |  |
| OCCCn1c(C2CCCCC2)nc2c3ccccc3ncc21 |  | 20.3 µM | inactive |  |  |
| CCNCc1nc2c3ccccc3[n+]([O-])cc2n1CC(C)(C)O |  | 46.5 µM | inactive |  |  |
| C#CCn1c(CCCCCCCCC)nc2c3ccccc3ncc21 | 8.58 µM | 10.1 µM |  |  |  |
| C#CCn1c(-c2ccccc2)nc2c3ccccc3ncc21 | 14.8 µM | 13.7 µM |  |  |  |
| CCCCCCCCCc1nc2c3ccccc3ncc2n1CCCO |  | 4.81 µM | inactive |  |  |
